Assay results published in ChEMBL document CHEMBL1629439, “High-throughput identification of antibacterials against methicillin-resistant Staphylococcus aureus (MRSA) and the transglycosylase” (Bioorg Med Chem, 2010).
≈ marks a conversion by molar mass, not a printed value.

Experiments:
Staphylococcus aureus [1] = experiment: Antimicrobial activity against oxacillin- and methicillin-resistant Staphylococcus aureus isolate Sa-OXA-R2 after 18 to 24 hrs by alamar blue assay; assay type: functional
How it was run: (§1)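 Broth microdilution per NCCLS standard, Mueller-Hinton broth, 8-point twofold dilutions; exponentially growing cells at 5 10^5 cells/ml with compound, 18–24 h at 37 C; 20% Alamar blue added, fluorescence read; MIC90 taken as lowest concentration preventing at least 90% growth.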

Bacillus subtilis = experiment: Antimicrobial activity against Bacillus subtilis ATCC 23857 after 18 to 24 hrs by alamar blue assay; assay type: functional
How it was run: (§2)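 Broth microdilution per NCCLS in Mueller-Hinton broth, 8-point twofold dilutions, 384-well format. Exponential-phase cells at 5 × 10^5 cells/ml incubated with compound 18–24 h at 37 °C, then 20% Alamar blue added and fluorescence read. MIC90 taken as the lowest concentration preventing at least 90% bacterial growth.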

Escherichia coli = experiment: Antimicrobial activity against Escherichia coli ATCC […] after 18 to 24 hrs by alamar blue assay; assay type: functional; details: Escherichia coli; read-out: MIC; how it was run: as §2
Pseudomonas aeruginosa = experiment: Antimicrobial activity against Pseudomonas aeruginosa ATCC 25619 after 18 to 24 hrs by alamar blue assay; assay type: functional; details: Pseudomonas aeruginosa, ATCC 25619; read-out: MIC; how it was run: as §2
Acinetobacter baumannii = experiment: Antimicrobial activity against Acinetobacter baumannii ATCC 49139 after 18 to 24 hrs by alamar blue assay; assay type: functional; details: Acinetobacter baumannii, ATCC 49139; read-out: MIC; how it was run: as §2
[2] = test system: Stenotrophomonas maltophilia; experiment: Antimicrobial activity against Stenotrophomonas maltophilia ATCC 13637 after 18 to 24 hrs by alamar blue assay; assay type: functional; details: Stenotrophomonas maltophilia, ATCC 13637; read-out: MIC; how it was run: as §2
Serratia marcescens = experiment: Antimicrobial activity against Serratia marcescens ATCC 14756 after 18 to 24 hrs by alamar blue assay; assay type: functional; details: Serratia marcescens, ATCC 14756; read-out: MIC; how it was run: as §2
[3] = test system: Mycolicibacterium smegmatis; experiment: Antimicrobial activity against Mycobacterium smegmatis BCRC 11565 after 18 to 24 hrs by alamar blue assay; assay type: functional; details: Mycolicibacterium smegmatis, BCRC 11565; read-out: MIC; how it was run: as §2
Staphylococcus aureus [4] = experiment: Antimicrobial activity against methicillin-resistant Staphylococcus aureus isolate NTUH4722 after 18 to 24 hrs by alamar blue assay; assay type: functional; how it was run: as §1
Staphylococcus aureus [5] = experiment: Antimicrobial activity against methicillin-resistant Staphylococcus aureus ATCC 33592 after 18 to 24 hrs by alamar blue assay; assay type: functional; details: Staphylococcus aureus, ATCC 33592; read-out: MIC; how it was run: as §1
Staphylococcus aureus [6] = experiment: Antimicrobial activity against Staphylococcus aureus ATCC 29213 after 18 to 24 hrs by alamar blue assay

Compound | MIC (Staphylococcus aureus [1]) | MIC (Bacillus subtilis) | MIC (Escherichia coli) | MIC (Pseudomonas aeruginosa) | MIC (Acinetobacter baumannii) | MIC [2] | MIC (Serratia marcescens) | MIC [3] | MIC (Staphylococcus aureus [4]) | MIC (Staphylococcus aureus [5]) | MIC (Staphylococcus aureus [6])
O=C(Nc1ccc(-c2nc3ccccc3[nH]2)cc1)c1ccc([N+](=O)[O-])o1 | 4 µg/mL (≈ 11.5 µM) | 0.06 µg/mL (≈ 0.172 µM) | 256 µg/mL (≈ 735 µM) | 128 µg/mL (≈ 367 µM) | 12 µg/mL (≈ 34.5 µM) | 32 µg/mL (≈ 91.9 µM) | 32 µg/mL (≈ 91.9 µM) | 0.5 µg/mL (≈ 1.44 µM) | 8 µg/mL (≈ 23 µM) | 0.25 µg/mL (≈ 0.718 µM) | 0.125 µg/mL (≈ 0.359 µM)
CCc1ccccc1NS(=O)(=O)c1ccc2c(c1)NC(=O)C(C)S2 (configuration not stated) | 1 µg/mL (≈ 2.76 µM) | < 0.03 µg/mL | > 256 µg/mL | > 256 µg/mL | > 256 µg/mL | > 256 µg/mL | > 256 µg/mL | > 64 µg/mL | 32 µg/mL (≈ 88.3 µM) | 1 µg/mL (≈ 2.76 µM) | 0.5 µg/mL (≈ 1.38 µM)
CCCc1cc(O)nc(N2NC(C)=CC2NC(=O)c2ccccc2Cl)n1 (configuration not stated) | 2 µg/mL (≈ 5.35 µM) | 0.25 µg/mL (≈ 0.669 µM) | > 256 µg/mL | > 256 µg/mL | > 256 µg/mL | > 256 µg/mL | > 256 µg/mL | 0.25 µg/mL (≈ 0.669 µM) | 1 µg/mL (≈ 2.67 µM) | 0.5 µg/mL (≈ 1.34 µM) | 1 µg/mL (≈ 2.67 µM)
O=C(Nc1cccc(C2=Nc3ccccc3C2)c1)c1ccc([N+](=O)[O-])o1 | 0.5 µg/mL (≈ 1.44 µM) | 0.06 µg/mL (≈ 0.173 µM) | 256 µg/mL (≈ 737 µM) | 128 µg/mL (≈ 369 µM) | 12 µg/mL (≈ 34.5 µM) | 32 µg/mL (≈ 92.1 µM) | 32 µg/mL (≈ 92.1 µM) | 0.5 µg/mL (≈ 1.44 µM) | 0.5 µg/mL (≈ 1.44 µM) | 0.25 µg/mL (≈ 0.72 µM) | 0.5 µg/mL (≈ 1.44 µM)
COc1ccccc1N1C(=O)c2cc([N+](=O)[O-])cc3cc([N+](=O)[O-])cc(c23)C1=O | 0.3 µg/mL (≈ 0.763 µM) | 4 µg/mL (≈ 10.2 µM) | > 256 µg/mL | > 256 µg/mL | > 256 µg/mL | > 256 µg/mL | > 256 µg/mL | 4 µg/mL (≈ 10.2 µM) | 2.5 µg/mL (≈ 6.36 µM) | 2.5 µg/mL (≈ 6.36 µM) | 1.25 µg/mL (≈ 3.18 µM)
CCC1Sc2ccc(S(=O)(=O)Nc3c(C)cc(C)cc3C)cc2NC1=O (configuration not stated) | > 64 µg/mL | < 0.03 µg/mL | > 256 µg/mL | > 256 µg/mL | > 256 µg/mL | > 256 µg/mL | > 256 µg/mL | > 64 µg/mL | 32 µg/mL (≈ 81.9 µM) | 64 µg/mL (≈ 164 µM) | 2 µg/mL (≈ 5.12 µM)
CSc1nc2ccc(NC(=O)c3ccc([N+](=O)[O-])o3)cc2s1 | 1 µg/mL (≈ 2.98 µM) | 0.06 µg/mL (≈ 0.179 µM) | 256 µg/mL (≈ 763 µM) | 128 µg/mL (≈ 382 µM) | 12 µg/mL (≈ 35.8 µM) | 32 µg/mL (≈ 95.4 µM) | 32 µg/mL (≈ 95.4 µM) | 0.5 µg/mL (≈ 1.49 µM) | 1 µg/mL (≈ 2.98 µM) | 1 µg/mL (≈ 2.98 µM) | 1 µg/mL (≈ 2.98 µM)
Cc1c(CC(=O)N2CCC(C(=O)O)CC2)c(=O)oc2c(C)c3occ(-c4ccc(F)cc4)c3cc12 | 2.5 µg/mL (≈ 5.24 µM) | > 64 µg/mL | > 256 µg/mL | > 256 µg/mL | > 256 µg/mL | > 256 µg/mL | > 256 µg/mL | 1 µg/mL (≈ 2.09 µM) | 2.5 µg/mL (≈ 5.24 µM) | 1.25 µg/mL (≈ 2.62 µM) | 2.5 µg/mL (≈ 5.24 µM)
CCCC(NC(=O)Cc1c(C)c2cc3c(-c4ccc(Cl)cc4)coc3c(C)c2oc1=O)C(=O)O (configuration not stated) | 1.25 µg/mL (≈ 2.59 µM) | > 64 µg/mL | > 256 µg/mL | > 256 µg/mL | > 256 µg/mL | > 256 µg/mL | > 256 µg/mL | 1 µg/mL (≈ 2.07 µM) | 2.5 µg/mL (≈ 5.19 µM) | 2.5 µg/mL (≈ 5.19 µM) | 1.25 µg/mL (≈ 2.59 µM)
Cc1ccc(N2C(=O)c3ccc([N+](=O)[O-])c4c([N+](=O)[O-])ccc(c34)C2=O)cc1 | 2.5 µg/mL (≈ 6.63 µM) | 4 µg/mL (≈ 10.6 µM) | > 256 µg/mL | > 256 µg/mL | > 256 µg/mL | > 256 µg/mL | > 256 µg/mL | 4 µg/mL (≈ 10.6 µM) | 2.5 µg/mL (≈ 6.63 µM) | 2.5 µg/mL (≈ 6.63 µM) | 5 µg/mL (≈ 13.3 µM)
O=C(Nc1cccc2c1C(=O)NC2=O)c1ccc([N+](=O)[O-])o1 | 2 µg/mL (≈ 6.64 µM) | 0.06 µg/mL (≈ 0.199 µM) | 256 µg/mL (≈ 850 µM) | 128 µg/mL (≈ 425 µM) | 12 µg/mL (≈ 39.8 µM) | 32 µg/mL (≈ 106 µM) | 32 µg/mL (≈ 106 µM) | 0.5 µg/mL (≈ 1.66 µM) | 2 µg/mL (≈ 6.64 µM) | 1 µg/mL (≈ 3.32 µM) | 4 µg/mL (≈ 13.3 µM)
COC(=O)c1c(NC(=O)c2ccc([N+](=O)[O-])o2)sc2c1CC(C)(C)NC2(C)C | 2 µg/mL (≈ 4.91 µM) | 0.06 µg/mL (≈ 0.147 µM) | 256 µg/mL (≈ 628 µM) | 128 µg/mL (≈ 314 µM) | 12 µg/mL (≈ 29.5 µM) | 32 µg/mL (≈ 78.5 µM) | 32 µg/mL (≈ 78.5 µM) | 0.5 µg/mL (≈ 1.23 µM) | 4 µg/mL (≈ 9.82 µM) | 2 µg/mL (≈ 4.91 µM) | 2 µg/mL (≈ 4.91 µM)
